Source: PubChem BioAssay (The Scripps Research Institute Molecular Screening Center)
PP1 counter: blocks human PP1-alpha phosphatase, a PP5 counter-screen | P62136 | purified PP1alpha, OMFP fluorescence | inhibition, % at 6.7 µM | actives 0.9% (n = 320,000);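 active = inhibition above the mean inhibition of all tested compounds plus 3 SD, computed separately for each screening campaign, cut at about 15% in these data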
NR2E3 ag-1: human photoreceptor-specific nuclear receptor agonism; CHO-S Gal4-NCOR/VP16-NR2E3 two-hybrid, luciferase; Q9Y5X4; AID 602229; inhibition of corepressor binding, % at 3.98 µM; actives 0.35% (n = 360,000);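 active = inhibition above the mean of all tested compounds plus 3 SD, cut at about 70% in these data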;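 note: 0% = DMSO with NR2E3 transfected cells and 100% = cells lacking NR2E3 construct; higher means lower luciferase signal from less NR2E3 corepressor binding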
PP5 inh: inhibitors of human protein phosphatase 5 (PP5) | purified PP5c, OMFP substrate fluorescence | actives 0.18% (n = 320,000) | inhibition, % at 6.7 µM | P53041 | AID 1987;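 active = inhibition above the campaign's mean inhibition across all tested compounds plus 3 SD, cut at about 9.5% in these data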;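 note: 0% = DMSO only and 100% = 100 µM cantharidin control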
Target sequence (P53041 whole entry, looked up): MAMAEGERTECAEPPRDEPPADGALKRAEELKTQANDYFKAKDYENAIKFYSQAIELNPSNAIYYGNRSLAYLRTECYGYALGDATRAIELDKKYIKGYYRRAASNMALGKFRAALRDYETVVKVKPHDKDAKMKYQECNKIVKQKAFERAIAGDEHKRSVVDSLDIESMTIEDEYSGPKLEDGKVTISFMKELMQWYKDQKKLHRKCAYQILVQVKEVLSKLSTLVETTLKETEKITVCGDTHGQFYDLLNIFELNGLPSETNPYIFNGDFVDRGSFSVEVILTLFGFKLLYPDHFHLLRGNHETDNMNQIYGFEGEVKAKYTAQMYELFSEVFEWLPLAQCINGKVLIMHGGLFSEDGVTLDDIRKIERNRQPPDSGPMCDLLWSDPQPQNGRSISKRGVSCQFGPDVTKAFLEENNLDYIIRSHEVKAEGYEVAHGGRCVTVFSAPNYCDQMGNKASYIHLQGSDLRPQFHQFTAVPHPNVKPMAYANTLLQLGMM
NR2E3 ag-2: NR2E3 (human) agonism | GST-NR2E3/biotin-RetCOR TR-FRET, 1536-well | actives 0.12% (n = 320,000) | Q9Y5X4 | inhibition of corepressor binding, % at 4.78 µM;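 active = percent inhibition above the cutoff of mean plus 3 SD of all tested compounds, set per screening campaign, cut at about 20% in these data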;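 note: 0% = DMSO wells and 100% = biotin wells as full block of FRET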
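System: GST-tagged NR2E3 plus biotinylated RetCOR corepressor; Buffer or medium: pH 7.5 Tris-based buffer; Probe or stimulus: RetCOR corepressor, biotinylated, 7 nM; Doses: compound at 4.8 µM, single dose; Schedule: 5 h incubation at 4 °C; Technique: time-resolved FRET; Evaluation: percent inhibition of TR-FRET ratio; Replication: one well per compound, singlicate testing.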
NR2E3 ag confirm: NR2E3 agonism confirmed in two-hybrid assay | shares compounds with NR2E3 ag-1 | actives 51% (n = 2,300) | AID 624378 | CHO-S mammalian two-hybrid NR2E3-NCOR, luciferase luminescence | inhibition, % at 3.98 µM;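 active = average inhibition above a cutoff equal to the mean inhibition of all tested compounds plus one SD, cut at about 70% in these data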;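 note: 0% = DMSO in NR2E3 cells and 100% = DMSO in cells lacking NR2E3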
GAL4-VP16 luc: GAL4-VP16 reporter inhibition in NR2E3 agonist counterscreen. shares compounds with NR2E3 ag-1. CHO-S GAL4-VP16 luciferase reporter, luminescence. inhibition, % at 3.98 µM. actives 29% (n = 2,300);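 active = mean inhibition above a cutoff equal to the average over all tested compounds plus one standard deviation, cut at about 70% in these data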;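 note: luciferase from a UAS reporter driven by GAL4-VP16 transactivation; 0% = DMSO with VP16-transfected cells and 100% = DMSO with cells lacking VP16; higher means less reporter light so more repression of VP16 activity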
* marks the source's active call; other numbers are inactive results; . = no result shown. The list is not random: actives were taken first. Their share in the collection is about 1.3%.

SMILES	PP1 counter	NR2E3 ag-1	PP5 inh	NR2E3 ag-2	NR2E3 ag confirm	GAL4-VP16 luc
CC(=O)Nc1ccc(NC(=O)COC(=O)C2(c3ccc(Cl)cc3)CCCC2)cc1	-1	-25	2	0	.	.
O=C(Nc1ccc(F)c(Cl)c1)[C@@H]1O[C@H](CO)[C@H](O)[C@H](O)[C@H]1O	.	-4	.	.	.	.
CC1=C/C(=N\NC(=S)Nc2cccnc2)CC(C)(C)C1	.	80*	.	.	-25	1
CCOC(=O)C1=C[C@@H](C2CCCCC2)N(S(=O)(=O)c2ccc([N+](=O)[O-])cc2)[C@H]1c1ccccc1	.	74*	.	.	52	43
Cc1cccc(CCNS(=O)(=O)c2ccc3c(c2)NC(=O)C(C)S3)c1 (centres undefined)	0	52	2	3	33	49
S=C(NCc1cccnc1)Nc1cccc2ccccc12	-5	-4	0	4	.	.
CC(C)C(=O)NC(c1ccco1)c1ccc2cccnc2c1O (centres undefined)	1	-54	0	0	.	.
CCOC(=O)c1sc2nc3c(SCCC#N)cc(C(=O)c4cc(F)ccc4O)cn3c(=O)c2c1C	-2	-17	-1	-2	.	.
CCCOc1ccc(CN(CCC#N)C(=S)NC(=O)c2ccccc2)cc1	0	54	-2	0	-3	14
CC(=O)Nc1ccc2[nH]c3ccccc3c2c1	-3	-25	2	0	.	.
O=C(Nc1ccccc1)N1CCCC(c2nc(-c3ccc(F)cc3)no2)C1 (centres undefined)	4	-17	2	-1	.	.
O=c1[nH]c(SCc2nc3c(cnn3-c3ccccc3)c(=O)[nH]2)nc2ccccc12	.	-48	.	.	.	.
CCCc1cc(=O)oc2cc(OC(C)C(=O)NCC3CCC(C(=O)O)CC3)c(Cl)cc12 (centres undefined)	1	-29	0	1	.	.
Cc1csc(=O)n1CCC(=O)OCC(=O)c1c(N)n(CC(C)C)c(=O)n(C)c1=O	-3	8	-1	2	.	.
Cc1ccc(S(=O)(=O)N2CCCCC2)cc1NC(=O)c1nn(C)c(=O)c2ccccc12	.	-42	.	.	.	.
O=C(CS(=O)CC(=O)N(c1ccccc1)C(C(=O)NC1CCCC1)c1cccs1)Nc1ccc(F)cc1 (centres undefined)	0	6	1	0	.	.
CN(C(=O)OC(C)(C)C)c1ccc(-c2nc3ccccc3s2)cc1	1	89*	3	2	86*	77*
CCN(CC(=O)Nc1ccc(NC(C)=O)cc1)C(=O)C1(c2ccc(Cl)cc2)CCC1	.	48	.	.	39	-4
CCCCn1nnnc1C(c1cc2ccccc2o1)N(CCN(C)C)Cc1ccccc1 (centres undefined)	.	-5	.	.	.	.
O=C(NC1CCN(Cc2ccc(Cl)cc2)CC1)c1cn(-c2ccccc2)nc1-c1cccnc1	-3	13	1	3	.	.
CN(C)c1nc(=NCc2ccco2)ss1	0	76*	2	-5	9	-8
COC(=O)c1cc(CSc2nc3ccccc3c(=O)n2C)oc1C	-2	87*	3	4	83*	71*
CC(=O)c1ccc(N2CCN(S(=O)(=O)c3cc(-c4cc(C)no4)ccc3C(C)C)CC2)cc1	15	-4	4	-1	.	.
Nc1cc(S(=O)(=O)Nc2cc(Cl)ccc2Cl)ccc1N1CCOCC1	0	53	-2	-3	38	47
COc1cccc(CN(C)C(=O)c2cccc(S(=O)(=O)N3CCN(c4ccc(F)cc4)CC3)c2)c1OC	1	64	2	4	79*	69
SMILES	PP1 counter	NR2E3 ag-1	PP5 inh	NR2E3 ag-2	NR2E3 ag confirm	GAL4-VP16 luc
Cc1ccc2ccc3ccc(C)nc3c2n1	-14	92*	6	3	40	28
COc1ccc(OC)c(CCNC(=O)Cn2nc(C)c3c(C)n(-c4ccc(C)cc4)nc3c2=O)c1	-3	74*	-2	1	43	52
CCC1Sc2ccc(S(=O)(=O)Nc3ccc(OC)c(OC)c3)cc2NC1=O (centres undefined)	-3	88*	2	0	81*	57
Cc1cccc(NC(=S)N=Nc2c(O)[nH]c3ccccc23)c1	3	67	0	-5	13	-11
O=C(Nc1nc2ccc(F)cc2s1)c1ccc([N+](=O)[O-])o1	.	-16	.	.	.	.
COCOCCn1cc(CN2CCS(=O)(=O)N(Cc3ccc(-c4ccncc4)cc3)C(C(C)C)C2=O)nn1 (centres undefined)	.	-10	.	.	.	.
